ChEMBL document CHEMBL3808334, “Synthesis and in vitro evaluation of novel triazine analogues as anticancer agents and their interaction studies with bovine serum albumin” (Eur J Med Chem, 2016)

Experiments:
Type in all cases: functional
[1] = test system: SR; experiment: Growth inhibition of human SR cells incubated for 48 hrs by sulforhodamine B assay
How it was run: (§1)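 Cells were plated at 5,000–40,000 per well according to doubling time and preincubated 24 h at 37 °C in 5% CO2; time-zero plates were then TCA-fixed. Five concentrations (10-fold or ½-log dilutions, DMSO stock) were incubated 48 h. Cells were TCA-fixed, stained with 0.4% SRB and read at 515 nm. GI50 was taken where [(Ti−Tz)/(C−Tz)]×100 = 50.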

[2] = Growth inhibition of human DU145 cells incubated for 48 hrs by sulforhodamine B assay; conditions: DU-145, 48 h
How it was run: (§2)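 Cells seeded at 5,000–40,000/well according to doubling time and preincubated 24 h at 37 °C, 5% CO2. Time-zero plates were TCA-fixed. DMSO concentrate was diluted in medium with 50 µg/ml gentamicin to give five concentrations (10-fold or ½ log steps), then exposed 48 h. Cells were TCA-fixed, stained with 0.4% SRB and read at 515 nm. Percent growth was taken against time-zero and control; GI50, TGI and LC50 derived.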

[3] = test system: SN12C; experiment: Growth inhibition of human SN12C cells assessed as cell growth at 10 uM incubated for 48 hrs by sulforhodamine B assay; conditions: read-out: Activity
[4] = Growth inhibition of human TK10 cells assessed as cell growth at 10^-8 M incubated for 48 hrs by sulforhodamine B assay; conditions: TK-10, 48 h, read-out: Activity
[5] = Growth inhibition of human TK10 cells assessed as cell growth at 10^-6 M incubated for 48 hrs by sulforhodamine B assay; conditions: TK-10, 48 h, read-out: Activity
[6] = test system: K562; experiment: Growth inhibition of human K562 cells assessed as cell growth at 10^-6 M incubated for 48 hrs by sulforhodamine B assay; conditions: K562, 48 h, read-out: Activity
[7] = test system: NCI-H522; experiment: Growth inhibition of human NCI-H522 cells assessed as cell growth at 10^-7 M incubated for 48 hrs by sulforhodamine B assay; conditions: NCI-H522, 48 h, read-out: Activity
[8] = test system: NCI/ADR-RES; experiment: Growth inhibition of human NCI/ADR-RES cells assessed as cell growth at 10^-7 M incubated for 48 hrs by sulforhodamine B assay; conditions: read-out: Activity
[9] = test system: NCI-H226; experiment: Growth inhibition of human NCI-H226 cells assessed as cell growth at 10^-5 M incubated for 48 hrs by sulforhodamine B assay; conditions: NCI-H226, 48 h, read-out: Activity
[10] = test system: NCI-H322M; experiment: Growth inhibition of human NCI-H322M cells assessed as cell growth at 10^-8 M incubated for 48 hrs by sulforhodamine B assay; conditions: read-out: Activity
[11] = test system: SK-MEL-2; experiment: Growth inhibition of human SK-MEL-2 cells assessed as cell growth at 10^-7 M incubated for 48 hrs by sulforhodamine B assay; conditions: SK-MEL-2, 48 h, read-out: Activity
[12] = Growth inhibition of human prostate cancer cells incubated for 48 hrs by sulforhodamine B assay; conditions: Cancer cell lines
[13] = Growth inhibition of human colon cancer cells incubated for 48 hrs by sulforhodamine B assay; conditions: Cancer cell lines
[14] = test system: SK-MEL-5; experiment: Growth inhibition of human SK-MEL-5 cells incubated for 48 hrs by sulforhodamine B assay; conditions: SK-MEL-5, 48 h; how it was run: as §1
[15] = Growth inhibition of human SW620 cells assessed as cell growth at 10^-5 M incubated for 48 hrs by sulforhodamine B assay; conditions: SW-620, 48 h, read-out: Activity
[16] = test system: MDA-MB-468; experiment: Growth inhibition of human MDA-MB-468 cells assessed as cell growth at 10^-4 M incubated for 48 hrs by sulforhodamine B assay; conditions: MDA-MB-468, 48 h, read-out: Activity
[17] = test system: SN12C; experiment: Growth inhibition of human SN12C cells assessed as cell growth at 10^-7 M incubated for 48 hrs by sulforhodamine B assay; conditions: read-out: Activity
[18] = Growth inhibition of human LOXIMVI cells assessed as cell growth at 10^-4 M incubated for 48 hrs by sulforhodamine B assay; conditions: LOX IMVI, read-out: Activity
[19] = Growth inhibition of human Hs 578T cells assessed as cell growth at 10^-4 M incubated for 48 hrs by sulforhodamine B assay; conditions: read-out: Activity
[20] = test system: NCI-H322M; experiment: Growth inhibition of human NCI-H322M cells assessed as cell growth at 10^-7 M incubated for 48 hrs by sulforhodamine B assay; conditions: read-out: Activity
[21] = Growth inhibition of human ovarian cancer cells incubated for 48 hrs by sulforhodamine B assay; conditions: Cancer cell lines
[22] = Growth inhibition of human Hs 578T cells assessed as cell growth at 10^-7 M incubated for 48 hrs by sulforhodamine B assay; conditions: read-out: Activity
[23] = test system: U-251; experiment: Growth inhibition of human U251 cells incubated for 48 hrs by sulforhodamine B assay; conditions: U-251, 48 h; how it was run: as §1
[24] = Growth inhibition of human DU145 cells assessed as cell growth at 10^-5 M incubated for 48 hrs by sulforhodamine B assay; conditions: DU-145, 48 h, read-out: Activity; how it was run: as §2
[25] = Growth inhibition of human RXF393 cells assessed as cell growth at 10^-6 M incubated for 48 hrs by sulforhodamine B assay; conditions: RXF 393, 48 h, read-out: Activity
[26] = Growth inhibition of human SF539 cells assessed as cell growth at 10^-4 M incubated for 48 hrs by sulforhodamine B assay; conditions: SF-539, 48 h, read-out: Activity
[27] = Growth inhibition of human HOP92 cells assessed as cell growth at 10^-6 M incubated for 48 hrs by sulforhodamine B assay; conditions: HOP-92, 48 h, read-out: Activity
[28] = test system: M14; experiment: Growth inhibition of human M14 cells assessed as cell growth at 10^-5 M incubated for 48 hrs by sulforhodamine B assay; conditions: M14, 48 h, read-out: Activity
[29] = Growth inhibition of human RXF393 cells assessed as cell growth at 10^-4 M incubated for 48 hrs by sulforhodamine B assay; conditions: RXF 393, 48 h, read-out: Activity
[30] = Growth inhibition of human SNB19 cells assessed as cell growth at 10^-5 M incubated for 48 hrs by sulforhodamine B assay; conditions: SNB-19, 48 h, read-out: Activity
[31] = read-out: LC50 (the source's name)
[32] = read-out: pLC50 (the source's name) (converted)

## Clc1ccc(-c2nc(Nc3ccc(-c4nc5ccccc5[nH]4)cc3)nc(N3CCOCC3)n2)cc1
[1]; read-out: GI50
  GI50: 31 nM
[1]; [31]
  CC50: > 100000 nM
[1]; read-out: pGI50 (converted)
  GI50: 30.9 nM
[1]; [32]
  CC50: > 100000 nM
[2]
  LC50 (50% net cell kill): 4330 nM
[2]; read-out: GI50
  GI50: 452 nM
[2]; read-out: TGI
  TGI: 1640 nM
[2]; read-out: pGI50 (converted)
  GI50: 447 nM
[2]; [32]
  CC50: 4370 nM
[2]; read-out: pTGI (converted)
  TGI: 1660 nM
[3]
  growth at 10 µM: -79.5%
[4]
  growth at 0.01 µM: 93%
[5]
  growth at 1 µM: 110%
[6]
  growth at 1 µM: -63%
[7]
  growth at 0.1 µM: 95%
[8]
  growth at 0.1 µM: 101%
[9]
  growth at 10 µM: -55%
[10]
  growth at 0.01 µM: 96%
[11]
  growth at 0.1 µM: 92%
[12]
  GI50: 410 nM
  TGI: 1490 nM
[12]; [31]
  CC50: 4330 nM
[13]
  GI50: 260 nM
  TGI: 690 nM
[13]; [31]
  CC50: 2750 nM
[14]; read-out: GI50
  GI50: 1690 nM
[14]; [31]
  CC50: 5790 nM
[14]; read-out: TGI
  TGI: 3130 nM
[14]; read-out: pGI50 (converted)
  GI50: 1700 nM
[14]; [32]
  CC50: 5750 nM
[14]; read-out: pTGI (converted)
  TGI: 3160 nM
[15]
  growth at 10 µM: -79%
[16]
  growth at 100 µM: -41%
[17]
  growth at 0.1 µM: 92%
[18]
  growth at 100 µM: 2%
[19]
  growth at 100 µM: -7%
[20]
  growth at 0.1 µM: 94%
[21]
  GI50: 920 nM
  TGI: 2300 nM
[21]; [31]
  CC50: 5200 nM
[22]
  growth at 0.1 µM: 87%
[23]; read-out: GI50
  GI50: 215 nM
[23]; read-out: TGI
  TGI: 442 nM
[23]; read-out: pGI50 (converted)
  GI50: 214 nM
[23]; read-out: pTGI (converted)
  TGI: 447 nM
[24]
  growth at 10 µM: -93%
[25]
  growth at 1 µM: -56%
[26]
  growth at 100 µM: -38%
[27]
  growth at 1 µM: 68%
[28]
  growth at 10 µM: -85%
[29]
  growth at 100 µM: -30%
[30]
  growth at 10 µM: -70%
